Compound activity: PubChem BioAssay, Columbia University Molecular Screening Center
This is one part of a sample in which hits are shown more often than they occur.
Insulin prom act: TRM-6 insulin promoter activation | TRM-6 cells, insulin promoter eGFP reporter, imaging; plate-scaled: unstimulated 0, stimulated control 100 | activation, % at 2 µM | 130,000 tested, 0.81% active;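 active = activation at 2 µM above a set limit, confirmed on inspection of the cell images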;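 also: share of cells whose green reporter signal exceeds an intensity cutoff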
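Test system: human fetal islet-derived TRM-6 cells with tamoxifen-inducible insulin promoter–eGFP reporter; schedule: overnight tamoxifen, then two-day compound incubation at 37 °C; measured by: high-content imaging of fixed cells with Hoechst nuclear stain; evaluation: percent cells above green-intensity threshold, converted to percent activation versus plate controls; control set: stimulated and unstimulated wells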
Of the large screens only hits and unclear results are named; the others gave an inactive call; [ ] = remark or other dose.

CN(C(=O)COC(=O)/C=C/c1ccc(S(=O)(=O)N2CCc3ccccc32)cc1)C1CCS(=O)(=O)C1 (centres undefined)	none
Cc1cc(=O)oc2cc(OCC(=O)c3ccc4c(c3)NC(=O)CO4)ccc12	none
Cc1cc(N=Nc2ccccc2)c(NCC(O)C(O)C(O)CO)cc1C (centres undefined)	none
O=C(c1ccccc1)N1CCc2ccccc21	none
CC(C)OC(=S)N/C(=N\S(=O)(=O)c1ccccc1)c1ccccc1	none
O=C(NCC1CCCO1)c1cc(-c2ccc(Cl)cc2Cl)on1 (centres undefined)	Insulin prom act 86
CCOC(=O)CSc1nc2ccccc2c(=O)n1CCN1CCOCC1	none
CC(C)c1ccc(NC2(C#N)C(=O)Nc3ccccc32)cc1 (centres undefined)	Insulin prom act 81
C=CCn1c(CCNC(=O)c2cccs2)nnc1SCC(=O)Nc1cccc(Cl)c1C	none
CN(Cc1ccccc1)C(=O)CN1CCN(C(c2ccccc2)c2ccccc2)CC1	none
COc1ccccc1NC(=O)CSc1nc2ccccc2cc1Cc1ccccc1	none
CCc1ccc(C(C(=O)NC2CCCC2)N(C(=O)/C=C/C(=O)Nc2cc(C)on2)c2ccccc2C)cc1 (centres undefined)	none
CC(C)CC(=O)Nc1nnc(SCC(=O)NCc2ccc3c(c2)OCO3)s1	none
Cc1ccnc2ccc(SC(F)(F)F)cc12	Insulin prom act 416.7
COc1ccc(/C=N\NC(=O)COc2ccccc2)c(C(=O)O)c1OC	none
COc1cccc(N(CC(=O)NCCSc2ccc(Cl)cc2)S(C)(=O)=O)c1	Insulin prom act 93.1
COc1ccccc1CNC(=O)c1ccc(OC(C)C)cc1	none
Cc1cc(C)cc(NC(=S)NCc2ccc3c(c2)OCO3)c1	none
Cc1cc2cc(C)c3nnc(SCC(=O)Nc4ccc(S(=O)(=O)N5CCCCC5)cc4)n3c2cc1C	none
COc1ccc2c(C=Nc3c(C)n(C)n(-c4ccccc4)c3=O)c(O)n(Cc3ccco3)c(=O)c2c1	none
O=C(NC1CCCCC1)n1c(=O)oc2ccccc21	none
COc1ccc(OCC(=O)NCCc2c[nH]c3ccccc23)cc1	none
Cc1nn(C(=O)CNS(=O)(=O)c2ccccc2)c(C)c1Sc1ccc(Cl)cc1	none
COc1ccc(N2C(=O)CC(Sc3nc(C)c4c(n3)CCCC4)C2=O)cc1 (centres undefined)	none
CC1CN(C(=O)C2(C)CC2(Cl)Cl)CC(C)O1 (centres undefined)	none
CCOc1cc2[nH]c(=O)n(CC3CCC(C(=O)NCCCOC)CC3)c(=O)c2cc1OCC (centres undefined)	Insulin prom act 171.4
COc1cccc(N2CCN(C3CC(=O)N(c4ccc(F)c(Cl)c4)C3=O)CC2)c1 (centres undefined)	none
CCn1c(SCc2nc3ccccc3[nH]2)nnc1-c1cccs1	none
Cc1cccc(C(=O)NC2CCN(C(=O)N3CCOCC3)CC2)c1	none
CNc1nc(Oc2ccc(C(=O)OC)cc2)nc(SC)n1	Insulin prom act 494
C=CCn1c(CNC(=O)c2cccs2)nnc1SCC(=O)c1ccc(Br)cc1	Insulin prom act 92
O=C(NCc1cccnc1)c1noc2c1CCCC2	none
COc1cc(NC(=O)c2ncn[nH]2)cc(OC)c1OC	none
CCOC(=O)Cn1nc(C)c(NC(=O)c2ccc([N+](=O)[O-])c(C)c2)c1C	none
O=C(CSc1nc2nn(-c3ccccc3)c(=O)c-2c2n1CCCCC2)NCCCc1ccccc1	none
CC(=O)COC(=O)c1cccc(N2C(=O)C3C4C=CC(C4)C3C2=O)c1 (centres undefined)	none
CC1CCCCC1NC(=O)C1CCN(S(=O)(=O)c2cccc3nsnc23)CC1 (centres undefined)	none
O=C(COc1ccc(Cl)cc1Cl)NC(=O)N1CCOCC1	none
CCn1c(=O)cc(SCC(=O)Nc2cccc(C)n2)c2ccccc21	none
O=C(Nc1cc(C(F)(F)F)ccc1N1CCOCC1)c1cncc(Br)c1	none
Cc1csc(NC(=O)CSc2ccc(-c3ccccn3)nn2)n1	none
CSc1nsc(/C=C/Nc2ccc(O)cc2C)c1C#N	Insulin prom act 809.1
Nc1[nH]ncc1-c1ccccc1	none
COC(=O)C1=C(C)C(c2cccs2)NC(=O)N1C (centres undefined)	none
Cc1ccc(S(=O)(=O)CCC(=O)OCC(=O)NCc2ccc(Cl)cc2)cc1	none
Cn1c(=O)c2c(nc(SCC(=O)N3CCc4ccccc43)n2Cc2ccc(F)cc2)n(C)c1=O	none
Cc1ccc2cc(CN(CCO)Cc3nnnn3Cc3ccc(F)cc3)c(=O)[nH]c2c1	Insulin prom act 140
Cc1onc(-c2ccccc2)c1C(=O)N1CCN(C)CC1	Insulin prom act 100
Cc1ccnn1CCSCC(=O)O	none
O=C(NCc1cccc(F)c1)c1noc2c1CCCC2	Insulin prom act 257
Cc1cc(C)n2nc(CCc3ccccc3)nc2n1	none
CC1CCCC(C)N1NC(=S)Nc1ccc(OC(F)F)cc1 (centres undefined)	none
O=C(NCCN1CCN(Cc2ccccc2Cl)CC1)Nc1ccccc1	none
CC(=O)c1ccc(OC(=O)c2cc3ccccc3oc2=O)cc1	none
Cc1cccc(OCc2nnc(SCC(=O)Nc3cccc(C(=O)N4CCOCC4)c3)o2)c1C	none
CCOc1cc(S(=O)(=O)NCc2ccc3c(c2)OCO3)c(C)cc1C	Insulin prom act 141
CCOC(=O)Nc1sc(C)c(C)c1C(=O)OCC	none
CCC(=O)Nc1ccc(C(=O)N/N=C/c2cc(Br)c(OC)cc2OC)cc1	none
Cc1ccc(C(=O)COC(=O)CCc2nc3ccccc3[nH]c2=O)cc1C	none
Cc1ccc(N=C2NC(=O)/C(=C\c3ccc(C)s3)S2)cc1	none
Cc1cccc(NC2=C(NCCO)C(=O)c3ccccc3C2=O)c1	none
O=S(=O)(c1ccccc1)N1CCN(c2nc3ccccc3s2)CC1	none
c1cc(CSc2nnc(-c3ccc4c(c3)OCO4)o2)ccn1	none
COc1ccc(CCNC(=O)c2cccnc2SC)cc1	none
Cc1c(N2C(=O)C(C)SC23C(=O)Nc2ccccc23)c(=O)n(-c2ccccc2)n1C (centres undefined)	none
COc1ccc2c(-c3ccccc3)cc(SCC(=O)N(C)C)nc2c1	none
COCCNC(=O)Cn1c(=O)n(C)c2ccccc21	none
CCc1nc2ccccc2c(NC(=O)CN2CC(C)CC(C)C2)c1C (centres undefined)	none
CCOC(=O)N1CCC(=NNC(=O)c2cc3ccccc3cc2O)CC1	none
CN(C)c1ccc(S(=O)(=O)NCC(=O)OCC(=O)Nc2cc(Cl)cc(Cl)c2)cc1[N+](=O)[O-]	none
CC12COC3(C(=O)Nc4ccccc4F)CC1CCC32C (centres undefined)	none
CN(c1ccccc1)c1ccc(/C=N/NC(=O)CC#N)cc1	none
CCOc1ccc(-n2c(Cc3cc(=O)[nH]c(=O)[nH]3)nnc2SCC(=O)Nc2nnc(C)s2)cc1	none
Cc1cc(NCCO)c2ccccc2n1	none
CCc1ccccc1N(CC(=O)NCc1ccco1)C(=O)c1snc(C(N)=O)c1N	Insulin prom act 164
CCOC(=O)c1cccc(NC(=O)CSc2nnc(CNc3ccc(C)cc3)n2CC)c1	none
CCN1CCN(C2=CC3=CC(=C(C#N)C#N)CCC3CC2)CC1 (centres undefined)	Insulin prom act 614.3[fluoresces]
CCC/C=N/NC(=O)C1COc2ccccc2O1 (centres undefined)	none
O=C(COC(=O)C1CC(O)CN1S(=O)(=O)c1ccc(Cl)cc1)c1cccc(Cl)c1 (centres undefined)	none
COc1ccc(CCc2nnc(CCC(=O)NCc3cnc4ccccn34)o2)cc1	none
O=C(NCc1ccccc1)c1ccc(CN2CCOCC2)cc1	none
COc1ccc(N2CCN(C(=O)CCNC(=O)c3ccccc3)CC2)cc1	none
Cc1onc(-c2ccccc2Cl)c1C(=O)Nc1cccc2nsnc12	none
Cc1cc(C)c(S(C)(=O)=O)c(N(C)NC(=O)c2c(F)cccc2F)n1	none
